Activity calls are given as the source filed them. The calls are words filed in the database; no cut-off is given here.

Data set [1] has as its system K562. The experiment in a line: Antiproliferative activity against human K562 cells assessed as reduction in cell viability after 48 hrs by MTT assay. The format is functional, cell-based. The note with it: K562, 48 h. (Tetrazolium dyes change colour on reduction, which living cells bring about.)
The test system of data set [2] is HEL. The experiment in a line: Antiproliferative activity against HEL cells harboring JAK2 V617F mutant assessed as reduction in cell viability after 48 hrs by MTT assay. The class given is functional, cell-based. The following applies: Homo sapiens.
The target in data set [3] is T1, Protein deacetylase HDAC6 (Homo sapiens, UniProt Q9UBN7).
T1 sequence (Q9UBN7 whole entry): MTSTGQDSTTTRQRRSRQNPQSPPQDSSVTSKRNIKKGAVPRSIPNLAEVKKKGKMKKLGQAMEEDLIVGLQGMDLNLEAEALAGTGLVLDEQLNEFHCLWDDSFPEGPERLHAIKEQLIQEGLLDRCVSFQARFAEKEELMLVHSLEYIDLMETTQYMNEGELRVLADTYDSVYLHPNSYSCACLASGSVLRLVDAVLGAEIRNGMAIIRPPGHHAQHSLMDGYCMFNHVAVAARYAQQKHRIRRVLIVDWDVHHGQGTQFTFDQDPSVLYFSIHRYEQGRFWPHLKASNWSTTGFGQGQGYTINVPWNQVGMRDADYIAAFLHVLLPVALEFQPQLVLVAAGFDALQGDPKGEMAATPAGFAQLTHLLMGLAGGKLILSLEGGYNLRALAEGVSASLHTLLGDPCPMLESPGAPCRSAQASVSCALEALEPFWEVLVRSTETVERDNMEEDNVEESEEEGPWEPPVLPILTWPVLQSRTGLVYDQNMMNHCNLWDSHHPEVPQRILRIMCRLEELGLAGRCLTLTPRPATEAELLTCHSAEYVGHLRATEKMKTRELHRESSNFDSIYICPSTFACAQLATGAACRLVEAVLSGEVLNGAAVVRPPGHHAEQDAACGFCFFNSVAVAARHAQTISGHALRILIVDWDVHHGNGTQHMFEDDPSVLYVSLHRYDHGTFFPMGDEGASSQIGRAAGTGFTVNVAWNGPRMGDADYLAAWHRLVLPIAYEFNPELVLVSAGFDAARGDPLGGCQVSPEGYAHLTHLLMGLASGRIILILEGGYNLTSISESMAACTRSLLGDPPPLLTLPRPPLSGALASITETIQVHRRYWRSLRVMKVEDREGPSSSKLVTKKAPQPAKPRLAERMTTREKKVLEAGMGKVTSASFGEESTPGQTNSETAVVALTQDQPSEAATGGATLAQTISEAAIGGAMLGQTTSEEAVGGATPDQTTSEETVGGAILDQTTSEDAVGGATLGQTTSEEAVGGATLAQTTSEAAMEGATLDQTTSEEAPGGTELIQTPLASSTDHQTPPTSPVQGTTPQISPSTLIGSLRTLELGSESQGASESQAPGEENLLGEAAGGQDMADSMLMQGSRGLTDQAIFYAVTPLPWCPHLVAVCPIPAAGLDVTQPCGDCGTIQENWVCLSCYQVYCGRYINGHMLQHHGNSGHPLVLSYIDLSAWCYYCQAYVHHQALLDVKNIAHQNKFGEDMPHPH
The experiment in a line: Inhibition of recombinant human HDAC6 using p53 (379 to 382 residues) derived fluorogenic peptide RHKKAc as substrate.

The test system of the next data set is MOLT-4. The experiment in a line: Antiproliferative activity against human MOLT4 cells assessed as reduction in cell viability after 48 hrs by MTT assay. The format is functional, cell-based. The note with it: MOLT-4, 48 h. An outline of the steps: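 Cells kept in RPMI1640 with 10% FBS at 37 °C, 5% CO2. Seeded and grown for 12 h, then exposed to a range of compound concentrations for 48 h. 0.5% MTT added for 4 h, formazan dissolved in DMSO, absorbance read at 570 nm.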

The next data set relates to Jurkat. The experiment in a line: Antiproliferative activity against human Jurkat cells assessed as reduction in cell viability after 48 hrs by MTT assay. The class given is functional, cell-based.
The subject of data set [4] is HEL. Description: Synergistic antiproliferative activity against HEL cells harboring JAK2 V617F mutant assessed as reduction in cell viability after 48 hrs in presence of SAHA by MTT assay. The format is functional, cell-based. The note with it: Homo sapiens.
For data set [5], the system named is K562. Description: Synergistic antiproliferative activity against human K562 cells assessed as reduction in cell viability after 48 hrs in presence of SAHA by MTT assay. The format is functional, cell-based. The note with it: K562, 48 h.
For data set [6], the system named is HEL. Description: Synergistic antiproliferative activity against HEL cells harboring JAK2 V617F mutant assessed as combination index after 48 hrs in presence of SAHA by MTT assay. The class given is functional, Homo sapiens.
Data set [7] relates to K562. The experiment in a line: Synergistic antiproliferative activity against human K562 cells assessed as combination index after 48 hrs in presence of SAHA by MTT assay. The class given is functional.
Data set [8] concerns HEL. Description: Induction of apoptosis in HEL cells assessed as viable cells at 1 uM after 24 hrs by Annexin-V/propidium iodide staining-based flow cytometric analysis (reference value: 87.5%). The class given is functional, Homo sapiens. Background: Flow cytometry measures light scatter and fluorescence of single cells or particles in a stream.
Data set [9] concerns HEL. Description: Induction of apoptosis in HEL cells assessed as early apoptotic cells at 1 uM after 24 hrs by Annexin-V/propidium iodide staining-based flow cytometric analysis (reference value: 12.5%). The class given is functional, Homo sapiens.
The test system of data set [10] is HEL. The experiment in a line: Induction of apoptosis in HEL cells assessed as late apoptotic cells at 1 uM after 24 hrs by Annexin-V/propidium iodide staining-based flow cytometric analysis (reference value: 0.023%). The class given is functional, Homo sapiens.
The subject of data set [11] is HEL. The experiment in a line: Induction of apoptosis in HEL cells assessed as necrotic apoptotic cells at 1 uM after 24 hrs by Annexin-V/propidium iodide staining-based flow cytometric analysis (reference value: 0.011%). The class given is functional, Homo sapiens.
In data set [12] the test system is K562. Description: Induction of apoptosis in human K562 cells assessed as viable cells at 1 uM after 24 hrs by Annexin-V/propidium iodide staining-based flow cytometric analysis (reference value: 85.7%). The format is functional.
Data set [13] relates to K562. Description: Induction of apoptosis in human K562 cells assessed as early apoptotic cells at 1 uM after 24 hrs by Annexin-V/propidium iodide staining-based flow cytometric analysis (reference value: 7.55%). The class given is functional.
The test system of data set [14] is K562. The experiment in a line: Induction of apoptosis in human K562 cells assessed as late apoptotic cells at 1 uM after 24 hrs by Annexin-V/propidium iodide staining-based flow cytometric analysis (reference value: 5.87%). The class given is functional.
The subject of data set [15] is K562. Description: Induction of apoptosis in human K562 cells assessed as necrotic apoptotic cells at 1 uM after 24 hrs by Annexin-V/propidium iodide staining-based flow cytometric analysis (reference value: 0.827%). The format is functional.
Data set [16] relates to HEL. The experiment in a line: Antitumor activity against HEL cells xenografted in BALB/c nu mouse assessed as reduction in tumor volume at 100 mg/kg/day, ip administered for 16 days and measured every 3 days during compound dosing by caliper method relative to control. The class given is functional, Homo sapiens. The note with it: read-out: TGI.
Data set [17] deals with HEL. Description: Antitumor activity against HEL cells xenografted in BALB/c nu mouse assessed as tumor growth inhibition at 70 mg/kg/day, ip administered for 16 days and measured every 3 days during compound dosing in presence of SAHA by caliper method relative to control. The class given is functional, Homo sapiens. The following applies: read-out: TGI. An outline of the steps: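 Male BALB/c-nu mice (5-6 weeks) inoculated subcutaneously in the right flank with 1 × 10^7 HEL cells. Randomized at day 10 (6 per group). Dosed IP daily for 16 days; controls received PBS with 5% DMSO. Tumors measured by caliper every three days (V = ab²/2) and body weight monitored. TGI calculated from final tumor weights versus control.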

Data set [18] is described as follows: Toxicity in BALB/c nu mouse xenografted with HEL cells assessed as change in body weight at 70 mg/kg/day, ip administered for 16 days and measured every day during compound dosing in presence of SAHA. The class given is organism-based. The note with it: in vivo, 384 h.
A short description of data set [19]: Drug level in tumor of BALB/c nu mouse xenografted with HEL cells at 100 mg/kg/day, ip administered for 5 days and measured 1 hr post-last dose by LC-MS/MS analysis. The class given is ADME, organism-based, Neoplasm. The following applies: in vivo. An outline of the steps: (§1)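 HEL-xenografted male BALB/c-nu mice dosed IP at 100 mg/kg/day for 5 days. Sacrificed 0.5, 1.0 and 4.0 h after the last dose. Plasma separated and stored at -80 °C. Tumors homogenized in normal saline (5:1 v/w) and sonicated. Samples deproteinized with methanol containing internal standard, centrifuged, diluted in methanol/acetonitrile and recentrifuged.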

A short description of data set [20]: Toxicity in BALB/c nu mouse xenografted with HEL cells assessed as injury to internal organs at 70 mg/kg/day, ip administered for 16 days and measured post-last dose in presence of SAHA. The following applies: in vivo, 384 h. The format is organism-based.
In another data set the target is Histone deacetylase 2 (Homo sapiens, UniProt Q92769). The note with it: A549, at 80 to 400 nM.
Data set [21] concerns the target Tyrosine-protein kinase JAK2 (Homo sapiens, UniProt O60674). The experiment in a line: Inhibition of recombinant human JAK2 at 10 uM using Ulight-CAGAGAIETDKEYYTVKD as substrate measured after 60 mins by LANCE assay.
Data set [22] deals with T2, Janus Kinase (JAK) (Homo sapiens) (UniProt P52333+P23458+O60674+P29597). The experiment in a line: Inhibition of JAK in human MDA-MB-231 cells assessed as decrease in upregulation of p-STAT3-Tyr705 level at 5 uM after 12 hrs in presence of ruxolitinib by Western blot analysis. The class given is cell-based. An outline of the steps:
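MDA-MB-231 cells treated with compound or DMSO for 12 h, then lysed in SDS buffer and cleared by centrifugation. Lysate resolved by SDS-PAGE and transferred to nitrocellulose. Immunoblotted for p-STAT3 (Tyr705), total STAT3, acetyl-α-tubulin and acetyl-histone H3, with GAPDH as loading control. Detection by enhanced chemiluminescence.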
On the technique in general: In western blotting, separated proteins are transferred to a membrane and probed.

Data set [23] is described as follows: Drug level in BALB/c nu mouse xenografted with HEL cells at 100 mg/kg/day, ip administered for 5 days and measured after 0.5 to 4 hrs by LC-MS/MS analysis. The class given is ADME, organism-based. The following applies: in vivo. An outline of the steps:
as §1

Data set [24] in a line: Toxicity in BALB/c nu mouse xenografted with HEL cells assessed as change in body weight at 60 mg/kg/day, ip administered for 16 days and measured every day during compound dosing in presence of ruxolitinib. The class given is organism-based. The following applies: in vivo, 384 h.
Data set [25] is described as follows: Toxicity in BALB/c nu mouse xenografted with HEL cells assessed as injury to internal organs at 60 mg/kg/day, ip administered for 16 days and measured post-last dose in presence of ruxolitinib. The following applies: in vivo, 384 h. The format is organism-based.
In data set [26] the target is T2, Janus Kinase (JAK) (Homo sapiens). The experiment in a line: Inhibition of JAK in human MDA-MB-231 cells assessed as downregulation of p-STAT3-Tyr705 level at 5 uM after 12 hrs by Western blot analysis.

Tyrosine-protein kinase JAK2, sequence (O60674 whole entry): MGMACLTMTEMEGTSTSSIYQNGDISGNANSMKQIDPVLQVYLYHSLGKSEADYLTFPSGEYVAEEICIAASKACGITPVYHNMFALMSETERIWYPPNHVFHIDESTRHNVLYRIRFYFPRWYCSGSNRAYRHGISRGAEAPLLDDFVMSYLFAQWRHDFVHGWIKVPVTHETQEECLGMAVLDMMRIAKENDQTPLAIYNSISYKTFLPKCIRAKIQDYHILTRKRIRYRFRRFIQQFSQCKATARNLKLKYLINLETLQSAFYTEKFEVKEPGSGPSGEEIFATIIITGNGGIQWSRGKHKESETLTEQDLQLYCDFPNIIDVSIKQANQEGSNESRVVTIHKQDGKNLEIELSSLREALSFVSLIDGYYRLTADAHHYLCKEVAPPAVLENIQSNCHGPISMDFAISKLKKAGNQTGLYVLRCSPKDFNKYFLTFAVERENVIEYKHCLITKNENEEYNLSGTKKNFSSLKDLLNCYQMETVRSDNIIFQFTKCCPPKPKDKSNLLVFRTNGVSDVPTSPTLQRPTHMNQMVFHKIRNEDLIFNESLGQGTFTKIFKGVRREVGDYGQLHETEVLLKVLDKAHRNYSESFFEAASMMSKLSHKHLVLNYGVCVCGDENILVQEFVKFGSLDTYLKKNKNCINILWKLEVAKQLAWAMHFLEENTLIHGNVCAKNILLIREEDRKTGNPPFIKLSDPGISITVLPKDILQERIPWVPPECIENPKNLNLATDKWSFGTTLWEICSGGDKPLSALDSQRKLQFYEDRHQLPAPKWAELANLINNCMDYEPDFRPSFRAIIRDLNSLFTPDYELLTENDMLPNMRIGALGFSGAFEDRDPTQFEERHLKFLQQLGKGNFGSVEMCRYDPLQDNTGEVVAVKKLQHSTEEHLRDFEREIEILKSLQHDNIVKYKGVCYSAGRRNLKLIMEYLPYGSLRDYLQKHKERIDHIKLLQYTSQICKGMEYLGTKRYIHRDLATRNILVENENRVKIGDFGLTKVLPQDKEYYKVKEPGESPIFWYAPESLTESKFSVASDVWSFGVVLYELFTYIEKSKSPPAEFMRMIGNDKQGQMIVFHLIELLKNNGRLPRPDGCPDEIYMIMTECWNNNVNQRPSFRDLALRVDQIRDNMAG
Histone deacetylase 2, sequence (Q92769 whole entry): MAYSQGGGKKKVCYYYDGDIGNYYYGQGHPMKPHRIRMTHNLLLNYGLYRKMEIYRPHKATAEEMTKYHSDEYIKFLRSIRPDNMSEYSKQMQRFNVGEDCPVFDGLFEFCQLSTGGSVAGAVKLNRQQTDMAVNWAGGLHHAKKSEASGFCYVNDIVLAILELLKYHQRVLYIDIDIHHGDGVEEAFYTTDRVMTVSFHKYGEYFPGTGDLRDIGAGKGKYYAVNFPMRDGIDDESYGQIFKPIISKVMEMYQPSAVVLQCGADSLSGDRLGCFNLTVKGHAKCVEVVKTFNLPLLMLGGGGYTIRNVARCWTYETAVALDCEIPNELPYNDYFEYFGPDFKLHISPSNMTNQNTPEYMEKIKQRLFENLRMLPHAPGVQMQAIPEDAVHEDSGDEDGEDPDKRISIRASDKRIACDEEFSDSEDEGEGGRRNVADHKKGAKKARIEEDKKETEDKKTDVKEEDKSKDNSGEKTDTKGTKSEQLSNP

As a reminder, the IC50 is the concentration needed to halve the response being measured. Take `N#CC[C@H](C1CCCC1)n1cc(-c2ncnc3[nH]ccc23)cn1` [RUXOLITINIB]: the IC50 was 23200 nM in the data set with K562 [1]; 18600 nM in the data set on HEL [2]; 15 nM in data set [3]; 15800 nM in the data set on MOLT-4; over 5000 nM in the data set with Jurkat; 300 nM with HEL [4]. In addition, the IC50 with K562 [5] came to 1030 nM. Moreover, the values for the CI with HEL [6] and with K562 [7] were 0.48 and 0.97, respectively. Besides, the viability at 1 µM in the data set with HEL [8] (Homo sapiens, HEL, 24 h, read-out: Activity) stood at 79.4%; with K562 [12] (Homo sapiens, K562, 24 h, read-out: Activity) it was 75.2%. Moreover, the Activity is reported as 8.08% with HEL [9]; 11.7% in the data set with HEL [10]; 0.85% in the data set on HEL [11]; 9.22% with K562 [13]; 15.3% with K562 [14]; 0.248% in the data set with K562 [15]. Besides, the Activity entry in data set [18] and in data set [20] was “Non-Toxic” in each case. Besides, in the data set with HEL [16], the inhibition in vivo at 100 mg/kg/day is 27%. For the same compound, the inhibition in vivo at 70 mg/kg/day in the data set on HEL [17] came to 57%. Further, the Drug uptake result in data set [19] is “Active”. Moreover, the inhibition result at Histone deacetylase 2 is “Active”.

Turning to `O=C(CCCCCCC(=O)Nc1ccccc1)NO` [VORINOSTAT], in [21], the inhibition result is “inactive”. Also, the 50% inhibitory concentration (IC50) in the data set with MOLT-4 was 400 nM. Also, in data set [22], the inhibition result was “Active”. The Activity is 32.1% with HEL [8]; 21.3% in the data set with HEL [9]; 44.6% with HEL [10]; 2% in the data set with HEL [11]; 67.6% in the data set with K562 [12]; 14.5% in the data set on K562 [13]. The Activity in the data set with K562 [14] is reported as 17.3%; with K562 [15], 0.73%; in data set [24], “Non-Toxic”; in data set [25], “Non-Toxic”. Further, in data set [23], the Drug uptake result is listed as “Active”. In addition, in [26], the outcome was Active.
